According to ChEMBL document CHEMBL3271984, “Antifungal activity of 4-substituted crotonic acid esters” (1976):
≈ marks a conversion by molar mass, not a printed value. Calls of active or inactive are those of the source. No cut-off for these calls is given here.

Assays:
Mucor mucedo [1] = test: Antifungal activity against Mucor mucedo ATCC 7941 incubated for 20 hrs; type: functional, organism-based
Aspergillus niger [2] = test: Antifungal activity against Aspergillus niger ATCC 1004 incubated for 5 days; type: functional, organism-based
[3] = system: Trichophyton mentagrophytes; test: Antifungal activity against Trichophyton mentagrophytes ATCC 9129 incubated for 5 days; type: functional, organism-based
Candida albicans [4] = test: Antifungal activity against Candida albicans ATCC 10231 incubated for 20 hrs; type: functional, organism-based
Candida albicans [5] = test: Antifungal activity against Candida albicans ATCC 10231 assessed as growth inhibition at pH 5.6 incubated for 20 hrs in absence of 10% beef serum; type: functional; details: ATCC 10231, 20 h, read-out: MIC100
How it was run: (§1)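 Agar dilution in Sabouraud dextrose agar at pH 5.6 or 7.0, with or without 10% beef serum. C. albicans and M. mucedo were incubated 20 h at 37°; A. niger and T. mentagrophytes 5 days at 28°. The value is the minimal µg/ml giving 100% inhibition. Steps were 1 µg/ml up to 10, 2 up to 20, then 10 up to 100 µg/ml maximum.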

Mucor mucedo [6] = test: Antifungal activity against Mucor mucedo ATCC 7941 assessed as ratio of glutathione to compound at pH 7 incubated for 20 hrs in absence of 10% beef serum; type: functional
How it was run: (§2)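 Sabouraud agar at pH 7.0 without beef serum. The toxicant was added at one increment above its minimal inhibitory level for each organism. Cystine, cysteine or glutathione was added at molar ratios of 1:1 to 10:1 versus toxicant, in 1-equiv steps. Plates were inoculated and incubated at 37° for 20 h (C. albicans, M. mucedo) or 28° for 5 days (A. niger, T. mentagrophytes), then scored for growth.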

Candida albicans [7] = test: Antifungal activity against Candida albicans ATCC 10231 assessed as ratio of cysteine to compound at pH 7 incubated for 20 hrs in absence of 10% beef serum; type: functional; how it was run: as §2
Candida albicans [8] = test: Antifungal activity against Candida albicans ATCC 10231 assessed as growth inhibition at pH 7 incubated for 20 hrs in absence of 10% beef serum; type: functional; details: ATCC 10231, 20 h, read-out: MIC100; how it was run: as §1
Aspergillus niger [9] = test: Antifungal activity against Aspergillus niger ATCC 1004 assessed as growth inhibition at pH 7 incubated for 5 days in presence of 10% beef serum; type: functional; details: for MIC: ATCC 1004, 120 h, read-out: MIC100; how it was run: as §1
[10] = system: Trichophyton mentagrophytes; test: Antifungal activity against Trichophyton mentagrophytes ATCC 9129 assessed as ratio of cysteine to compound at pH 7 incubated for 5 days in absence of 10% beef serum; type: functional; how it was run: as §2
[11] = system: Trichophyton mentagrophytes; test: Antifungal activity against Trichophyton mentagrophytes ATCC 9129 assessed as ratio of glutathione to compound at pH 7 incubated for 5 days in absence of 10% beef serum; type: functional; how it was run: as §2
Aspergillus niger [12] = test: Antifungal activity against Aspergillus niger ATCC 1004 assessed as ratio of glutathione to compound at pH 7 incubated for 5 days in absence of 10% beef serum; type: functional; how it was run: as §2
[13] = system: Trichophyton mentagrophytes; test: Antifungal activity against Trichophyton mentagrophytes ATCC 9129 assessed as growth inhibition at pH 5.6 incubated for 5 days in presence of 10% beef serum; type: functional; details: ATCC 9129, 120 h, read-out: MIC100; how it was run: as §1
Mucor mucedo [14] = test: Antifungal activity against Mucor mucedo ATCC 7941 assessed as ratio of cysteine to compound at pH 7 incubated for 20 hrs in absence of 10% beef serum; type: functional; how it was run: as §2
Candida albicans [15] = test: Antifungal activity against Candida albicans ATCC 10231 assessed as growth inhibition at pH 5.6 incubated for 20 hrs in presence of 10% beef serum; type: functional; details: ATCC 10231, 20 h, read-out: MIC100; how it was run: as §1
Aspergillus niger [16] = test: Antifungal activity against Aspergillus niger ATCC 1004 assessed as growth inhibition at pH 7 incubated for 5 days in absence of 10% beef serum; type: functional; details: for MIC: ATCC 1004, 120 h, read-out: MIC100; how it was run: as §1
Candida albicans [17] = test: Antifungal activity against Candida albicans ATCC 10231 assessed as growth inhibition at pH 7 incubated for 20 hrs in presence of 10% beef serum; type: functional; details: ATCC 10231, 20 h, read-out: MIC100; how it was run: as §1
Aspergillus niger [18] = test: Antifungal activity against Aspergillus niger ATCC 1004 assessed as ratio of cysteine to compound at pH 7 incubated for 5 days in absence of 10% beef serum; type: functional; how it was run: as §2
Mucor mucedo [19] = test: Antifungal activity against Mucor mucedo ATCC 7941 assessed as growth inhibition at pH 7 incubated for 20 hrs in absence of 10% beef serum; type: functional; details: ATCC 7941, 20 h, read-out: MIC100; how it was run: as §1
Aspergillus niger [20] = test: Antifungal activity against Aspergillus niger ATCC 1004 assessed as ratio of cystine to compound at pH 7 incubated for 5 days in absence of 10% beef serum; type: functional; how it was run: as §2
[21] = system: Trichophyton mentagrophytes; test: Antifungal activity against Trichophyton mentagrophytes ATCC 9129 assessed as growth inhibition at pH 7 incubated for 5 days in absence of 10% beef serum; type: functional; details: ATCC 9129, 120 h, read-out: MIC100; how it was run: as §1
Candida albicans [22] = test: Antifungal activity against Candida albicans ATCC 10231 assessed as ratio of glutathione to compound at pH 7 incubated for 20 hrs in absence of 10% beef serum; type: functional; how it was run: as §2
Mucor mucedo [23] = test: Antifungal activity against Mucor mucedo ATCC 7941 assessed as growth inhibition at pH 7 incubated for 20 hrs in presence of 10% beef serum; type: functional; details: ATCC 7941, 20 h, read-out: MIC100; how it was run: as §1
Mucor mucedo [24] = test: Antifungal activity against Mucor mucedo ATCC 7941 assessed as growth inhibition at pH 5.6 incubated for 20 hrs in presence of 10% beef serum; type: functional; details: ATCC 7941, 20 h, read-out: MIC100; how it was run: as §1
[25] = system: Trichophyton mentagrophytes; test: Antifungal activity against Trichophyton mentagrophytes ATCC 9129 assessed as ratio of cystine to compound at pH 7 incubated for 5 days in absence of 10% beef serum; type: functional; how it was run: as §2
Candida albicans [26] = test: Antifungal activity against Candida albicans ATCC 10231 assessed as ratio of cystine to compound at pH 7 incubated for 20 hrs in absence of 10% beef serum; type: functional; how it was run: as §2
[27] = system: Trichophyton mentagrophytes; test: Antifungal activity against Trichophyton mentagrophytes ATCC 9129 assessed as growth inhibition at pH 5.6 incubated for 5 days in absence of 10% beef serum; type: functional; details: ATCC 9129, 120 h, read-out: MIC100; how it was run: as §1
Aspergillus niger [28] = test: Antifungal activity against Aspergillus niger ATCC 1004 assessed as growth inhibition at pH 5.6 incubated for 5 days in absence of 10% beef serum; type: functional; details: for MIC: ATCC 1004, 120 h, read-out: MIC100; how it was run: as §1
Mucor mucedo [29] = test: Antifungal activity against Mucor mucedo ATCC 7941 assessed as growth inhibition at pH 5.6 incubated for 20 hrs in absence of 10% beef serum; type: functional; details: ATCC 7941, 20 h, read-out: MIC100; how it was run: as §1
[30] = system: Trichophyton mentagrophytes; test: Antifungal activity against Trichophyton mentagrophytes ATCC 9129 assessed as growth inhibition at pH 7 incubated for 5 days in presence of 10% beef serum; type: functional; details: ATCC 9129, 120 h, read-out: MIC100; how it was run: as §1
Mucor mucedo [31] = test: Antifungal activity against Mucor mucedo ATCC 7941 assessed as ratio of cystine to compound at pH 7 incubated for 20 hrs in absence of 10% beef serum; type: functional; how it was run: as §2
Aspergillus niger [32] = test: Antifungal activity against Aspergillus niger ATCC 1004 assessed as growth inhibition at pH 5.6 incubated for 5 days in presence of 10% beef serum; type: functional; details: for MIC: ATCC 1004, 120 h, read-out: MIC100; how it was run: as §1

## C/C=C/C(=O)OCCC
Mucor mucedo [1]
  Activity: inactive
Aspergillus niger [2]
  Activity: inactive
[3]
  Activity: inactive
Candida albicans [4]
  Activity: inactive

## C/C=C/C(=O)OCCCC
Mucor mucedo [1]
  Activity: inactive
Aspergillus niger [2]
  Activity: inactive
[3]
  Activity: inactive
Candida albicans [4]
  Activity: inactive

## C/C=C/C(=O)OCC
Mucor mucedo [1]
  Activity: inactive
Aspergillus niger [2]
  Activity: inactive
[3]
  Activity: inactive
Candida albicans [4]
  Activity: inactive

## C/C=C/C(=O)OCCCCCC
Mucor mucedo [1]
  Activity: inactive
Aspergillus niger [2]
  Activity: inactive
[3]
  Activity: inactive
Candida albicans [4]
  Activity: inactive

## COC(=O)/C=C/CBr
Candida albicans [5]
  MIC: 30 µg/mL (≈ 168 µM)
Mucor mucedo [6]
  Ratio: 8
Candida albicans [7]
  Ratio: 2
Candida albicans [8]
  MIC: 30 µg/mL (≈ 168 µM)
Aspergillus niger [9]
  MIC: 60 µg/mL
[10]
  Ratio: 10
[11]
  Ratio: 9
Aspergillus niger [12]
  Ratio: <1
[13]
  MIC: 5 µg/mL
Mucor mucedo [14]
  Ratio: 4
Candida albicans [15]
  MIC: 30 µg/mL
Aspergillus niger [16]
  MIC: 50 µg/mL (≈ 279 µM)
Candida albicans [17]
  MIC: 30 µg/mL
Aspergillus niger [18]
  Ratio: <1
Mucor mucedo [19]
  MIC: 10 µg/mL (≈ 55.9 µM)
Aspergillus niger [20]
  Ratio: >10
[21]
  MIC: 5 µg/mL (≈ 27.9 µM)
Candida albicans [22]
  Ratio: 3
Mucor mucedo [23]
  MIC: 14 µg/mL
Mucor mucedo [24]
  MIC: 8 µg/mL
[25]
  Ratio: >10
Candida albicans [26]
  Ratio: >10
[27]
  MIC: 3 µg/mL (≈ 16.8 µM)
Aspergillus niger [28]
  MIC: 50 µg/mL (≈ 279 µM)
Mucor mucedo [29]
  MIC: 6 µg/mL (≈ 33.5 µM)
[30]
  MIC: 6 µg/mL
Mucor mucedo [31]
  Ratio: >10
Aspergillus niger [32]
  MIC: 50 µg/mL

## C/C=C/C(=O)OC
Mucor mucedo [1]
  Activity: inactive
Aspergillus niger [2]
  Activity: inactive
[3]
  Activity: inactive
Candida albicans [4]
  Activity: inactive

## C=CC(=O)OC
Mucor mucedo [1]
  Activity: inactive
Aspergillus niger [2]
  Activity: inactive
[3]
  Activity: inactive
Candida albicans [4]
  Activity: inactive

## C/C=C/C(=O)OCCCCC
Mucor mucedo [1]
  Activity: inactive
Aspergillus niger [2]
  Activity: inactive
[3]
  Activity: inactive
Candida albicans [4]
  Activity: inactive

## COC(=O)/C=C/CSC
Mucor mucedo [6]
  Ratio: <1
[10]
  Ratio: <1
[11]
  Ratio: <1
Mucor mucedo [14]
  Ratio: <1
Mucor mucedo [19]
  MIC: 80 µg/mL (≈ 547 µM)
[21]
  MIC: 70 µg/mL (≈ 479 µM)
[25]
  Ratio: >10
[27]
  MIC: 90 µg/mL (≈ 616 µM)
Mucor mucedo [29]
  MIC: 70 µg/mL (≈ 479 µM)
Mucor mucedo [31]
  Ratio: >10

## CCOC(=O)/C=C/CBr
Candida albicans [5]
  MIC: 20 µg/mL (≈ 104 µM)
Candida albicans [8]
  MIC: 30 µg/mL (≈ 155 µM)
Aspergillus niger [9]
  MIC: 80 µg/mL
[13]
  MIC: 2 µg/mL
Candida albicans [15]
  MIC: 30 µg/mL
Aspergillus niger [16]
  MIC: 70 µg/mL (≈ 363 µM)
Candida albicans [17]
  MIC: 40 µg/mL
Mucor mucedo [19]
  MIC: 6 µg/mL (≈ 31.1 µM)
[21]
  MIC: 2 µg/mL (≈ 10.4 µM)
Mucor mucedo [23]
  MIC: 7 µg/mL
Mucor mucedo [24]
  MIC: 7 µg/mL
[27]
  MIC: < 1 µg/mL
Aspergillus niger [28]
  MIC: 80 µg/mL (≈ 414 µM)
Mucor mucedo [29]
  MIC: 5 µg/mL (≈ 25.9 µM)
[30]
  MIC: 4 µg/mL
Aspergillus niger [32]
  MIC: 90 µg/mL

## CCCCOC(=O)/C=C/CI
Candida albicans [5]
  MIC: 10 µg/mL (≈ 37.3 µM)
Candida albicans [8]
  MIC: 12 µg/mL (≈ 44.8 µM)
Aspergillus niger [9]
  MIC: 70 µg/mL
[13]
  MIC: 3 µg/mL
Candida albicans [15]
  MIC: 20 µg/mL
Aspergillus niger [16]
  MIC: 20 µg/mL (≈ 74.6 µM)
Candida albicans [17]
  MIC: 30 µg/mL
Mucor mucedo [19]
  MIC: 4 µg/mL (≈ 14.9 µM)
[21]
  MIC: < 1 µg/mL
Mucor mucedo [23]
  MIC: 7 µg/mL
Mucor mucedo [24]
  MIC: 5 µg/mL
[27]
  MIC: < 1 µg/mL
Aspergillus niger [28]
  MIC: 30 µg/mL (≈ 112 µM)
Mucor mucedo [29]
  MIC: 2 µg/mL (≈ 7.46 µM)
[30]
  MIC: 7 µg/mL
Aspergillus niger [32]
  MIC: 70 µg/mL

## CCCCCCOC(=O)/C=C/CBr
Candida albicans [5]
  MIC: 20 µg/mL (≈ 80.3 µM)
Candida albicans [8]
  MIC: 20 µg/mL (≈ 80.3 µM)
Aspergillus niger [9]
  MIC100: inactive
[13]
  MIC: 14 µg/mL
Candida albicans [15]
  MIC: 70 µg/mL
Aspergillus niger [16]
  MIC100: inactive
Candida albicans [17]
  MIC: 90 µg/mL
Mucor mucedo [19]
  MIC: 16 µg/mL (≈ 64.2 µM)
[21]
  MIC: 4 µg/mL (≈ 16.1 µM)
Mucor mucedo [23]
  MIC: 50 µg/mL
Mucor mucedo [24]
  MIC: 40 µg/mL
[27]
  MIC: < 1 µg/mL
Aspergillus niger [28]
  MIC100: inactive
Mucor mucedo [29]
  MIC: 14 µg/mL (≈ 56.2 µM)
[30]
  MIC: 30 µg/mL
Aspergillus niger [32]
  MIC100: inactive
